From ChEMBL document CHEMBL4138208, “Targeting tubulin polymerization by novel 7-aryl-pyrroloquinolinones: Synthesis, biological activity and SARs” (Eur J Med Chem, 2018)
Active and inactive are the calls of the source. No cut-off for these calls is given here.

Legend:
Kasumi 1 = experiment: Growth inhibition of human Kasumi-1 cells after 72 hrs by MTT assay; format: functional; details: Kasumi 1, 72 h
Jurkat = experiment: Growth inhibition of human Jurkat cells after 72 hrs by MTT assay; format: functional
Bos taurus = organism: Bos taurus; experiment: Inhibition of [3H]colchicine binding to bovine brain tubulin at 1 to 5 uM by DEAE-cellulose filter method relative to control
RS4-11 = experiment: Growth inhibition of human RS4:11 cells after 72 hrs by MTT assay; format: functional; details: RS4-11, 72 h
A549 = experiment: Growth inhibition of human A549 cells after 72 hrs by MTT assay; format: functional; details: A549, 72 h
MDA-MB-231 = experiment: Growth inhibition of human MDA-MB-231 cells after 72 hrs by MTT assay; format: functional; details: MDA-MB-231, 72 h
HeLa [1] = experiment: Growth inhibition of human HeLa cells after 72 hrs by MTT assay; format: functional
HT-29 = experiment: Growth inhibition of human HT-29 cells after 72 hrs by MTT assay; format: functional; details: HT-29, 72 h
CCRF-CEM [2] = experiment: Cytotoxicity against human multidrug-resistant CEM/VBL100 cells after 72 hrs by MTT assay; format: functional, cell-based
Summary of the method: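 CEMVbl-100 (vinblastine-selected, P-gp-overexpressing) cells maintained in RPMI-1640 containing 100 ng/mL vinblastine. Seeded at 8 × 10^3 per well, preincubated 18 h, then exposed in triplicate to varying concentrations for 72 h. Viability read by MTT. IC50 taken as mean ± SEM of three separate experiments.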

HeLa [3] = experiment: Cell cycle arrest in human HeLa cells assessed as accumulation at G2/M phase after 24 hrs by propidium iodide staining-based flow cytometric analysis; format: functional
Summary of the method: (§1)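 HeLa cells (5 × 10^5) exposed to graded compound concentrations for 24 h, fixed in ice-cold 70% ethanol, then lysed in buffer with RNase A and 0.1% Triton X-100. DNA stained with propidium iodide and phase distribution read by flow cytometry. Mean of two independent experiments ± SEM.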

CCRF-CEM [4] = experiment: Cytotoxicity against human CEM cells after 72 hrs by MTT assay; format: functional, cell-based
Summary of the method: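 Cells seeded at 8 × 10^3 per well and preincubated 18 h at 37 °C, 5% CO2. Leukemia lines were in RPMI-1640 and adherent lines in DMEM, each with 10% FBS plus penicillin/streptomycin. Medium replaced with compound at varying concentrations, in triplicate, for 72 h.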

HeLa [5] = experiment: Cell cycle arrest in human HeLa cells assessed as accumulation at G1 phase after 24 hrs by propidium iodide staining-based flow cytometric analysis; format: functional; summary of the method: as §1
HeLa [6] = experiment: Cell cycle arrest in human HeLa cells assessed as accumulation at S phase after 24 hrs by propidium iodide staining-based flow cytometric analysis; format: functional; summary of the method: as §1
HeLa [7] = experiment: Induction of apoptosis in human HeLa cells at 0.1 uM after 24 to 48 hrs by propidium iodide/annexin V/FITC staining-based flow cytometric analysis; format: functional, cell-based
Summary of the method: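 A549 or HeLa cells treated for 24 or 48 h. Cells harvested, double-stained with annexin-V-FITC and propidium iodide, and analysed by flow cytometry for phosphatidylserine exposure. Mean ± SEM of three independent experiments.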

HeLa [8] = experiment: Induction of ROS production in human HeLa cells at 0.1 to 1 uM after 12 to 24 hrs by H2DCFDA staining based flow cytometric analysis; format: functional, cell-based
Summary of the method: (§2)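 HeLa cells exposed for 6, 12, 24 or 48 h. Stained either with JC-1 to read mitochondrial membrane potential or with H2-DCFDA to read ROS, then analysed by flow cytometry. Mean ± SEM of three independent experiments.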

HeLa [9] = experiment: Induction of apoptosis in human HeLa cells assessed as decrease in Mcl-1 levels at 0.1 to 1 uM after 24 hrs by Western blot analysis; format: functional, cell-based
Summary of the method: (§3)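 HeLa cells treated for the stated times (24 or 48 h), washed in cold PBS and lysed on ice for 30 min. Lysate cleared at 15000 × g, 4 °C. 10 µg protein run on SDS-PAGE and blotted to PVDF, blocked in 5% BSA. Primary antibodies 2 h at room temperature, then peroxidase secondary 60 min, ECL detection. Membranes stripped and reprobed for γ-tubulin as loading control.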

[10] = biological target: T1, M-phase inducer phosphatase 3 (Homo sapiens) (UniProt P30307); experiment: Inhibition of cdc25c phosphorylation in human HeLa cells at 0.1 to 1 uM after 24 to 48 hrs by Western blot analysis; format: cell-based; summary of the method: as §3
T1 sequence (whole entry): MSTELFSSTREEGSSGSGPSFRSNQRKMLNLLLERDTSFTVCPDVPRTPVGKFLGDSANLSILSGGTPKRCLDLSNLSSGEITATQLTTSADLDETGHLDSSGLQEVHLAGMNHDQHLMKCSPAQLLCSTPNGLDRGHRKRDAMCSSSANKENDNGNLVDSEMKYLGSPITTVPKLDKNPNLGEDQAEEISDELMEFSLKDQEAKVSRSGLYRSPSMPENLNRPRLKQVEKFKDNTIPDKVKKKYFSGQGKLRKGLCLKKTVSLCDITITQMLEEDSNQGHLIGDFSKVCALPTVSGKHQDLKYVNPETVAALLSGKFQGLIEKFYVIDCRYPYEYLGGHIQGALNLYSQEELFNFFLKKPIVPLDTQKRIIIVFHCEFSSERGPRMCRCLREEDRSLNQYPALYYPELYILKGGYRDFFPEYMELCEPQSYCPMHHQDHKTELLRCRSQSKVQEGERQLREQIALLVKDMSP

HeLa [11] = experiment: Induction of apoptosis in human HeLa cells assessed as decrease in Bcl-2 levels at 0.1 to 1 uM after 24 hrs by Western blot analysis; format: functional, cell-based; summary of the method: as §3
HeLa [12] = experiment: Cell cycle arrest in human HeLa cells assessed as decrease in phosphatase cdc25c expression at 0.1 to 1 uM after 24 to 48 hrs by Western blot analysis; format: functional, cell-based; summary of the method: as §3
HeLa [13] = experiment: Induction of mitochondrial membrane depolarization in human HeLa cells at 0.1 to 1 uM by JC-1 staining based flow cytometric analysis; format: functional, cell-based; details: TDE = time-dependent effect; summary of the method: as §2
[14] = biological target: Cyclin-dependent kinase 1 (Homo sapiens) (UniProt P06493); experiment: Inhibition of cdc2 phosphorylation at Y15 in human HeLa cells at 0.1 to 1 uM after 24 to 48 hrs by Western blot analysis; format: cell-based; summary of the method: as §3
Cyclin-dependent kinase 1 (Homo sapiens), sequence (P06493 whole entry, looked up): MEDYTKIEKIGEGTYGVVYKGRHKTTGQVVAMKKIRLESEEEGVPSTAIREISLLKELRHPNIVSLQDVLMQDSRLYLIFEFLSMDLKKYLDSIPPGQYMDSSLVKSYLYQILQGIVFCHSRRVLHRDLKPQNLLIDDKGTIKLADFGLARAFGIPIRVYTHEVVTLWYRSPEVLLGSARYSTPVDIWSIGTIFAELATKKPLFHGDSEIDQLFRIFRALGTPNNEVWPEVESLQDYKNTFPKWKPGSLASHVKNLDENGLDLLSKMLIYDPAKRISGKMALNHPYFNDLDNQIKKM

| SMILES | GI50 (Kasumi 1) | GI50 (Jurkat) | GI50 (RS4-11) | GI50 (A549) | GI50 (MDA-MB-231) | GI50 (HeLa [1]) | GI50 (HT-29) | other results |
| --- | --- | --- | --- | --- | --- | --- | --- | --- |
| CCn1ccc2cc3c(=O)cc(-c4ccccc4)[nH]c3cc21 | 30 nM | 27 nM | 13 nM | 7.1 nM | 641 nM | 49 nM | 16 nM | inhibition (Bos taurus): 24% |
| CCn1ccc2c3c(=O)cc(-c4cccc5ccccc45)[nH]c3ccc21 |  |  |  |  |  |  |  | IC50 (CCRF-CEM [2]): 2.3 nM; Activity (HeLa [3]): Active; IC50 (CCRF-CEM [4]): 29.8 nM; Activity (HeLa [5]): Active; Activity (HeLa [6]): Active |
| CCCCCCCCCCCCCCCCCCn1ccc2c3c(=O)cc(-c4ccccc4)[nH]c3ccc21 | > 10000 nM | > 10000 nM | > 10000 nM | 820 nM | 5360 nM | 8350 nM | > 10000 nM |  |
| CC[C@]1(O)C[C@@H]2CN(CCc3c([nH]c4ccccc34)[C@@](C(=O)OC)(c3cc4c(cc3OC)N(C)[C@H]3[C@@](O)(C(=O)OC)[C@H](OC(C)=O)[C@]5(CC)C=CCN6CC[C@]43[C@@H]65)C2)C1 [VINBLASTINE] |  |  |  |  |  |  |  | IC50 (CCRF-CEM [2]): 285 nM; IC50 (CCRF-CEM [4]): 1.5 nM |
| CCn1ccc2ccc3[nH]c(-c4ccccc4)cc(=O)c3c21 | 30 nM | 27 nM | 13 nM | 7.1 nM | 641 nM | 49 nM | 16 nM | inhibition (Bos taurus): 24% |
| COc1ccc(/C=C\c2cc(OC)c(OC)c(OC)c2)cc1O |  |  |  |  |  |  |  | Activity (HeLa [7]): Active |
| O=C1C=C(c2ccccc2)Nc2cccc3ccn1c23 | > 10000 nM | > 10000 nM | > 10000 nM | > 10000 nM | > 10000 nM | > 10000 nM | > 10000 nM |  |
| CCn1ccc2c3c(=O)cc(-c4ccc5c(c4)OCO5)[nH]c3ccc21 |  |  |  |  |  |  |  | Activity (HeLa [8]): Active; Activity (HeLa [9]): Active; inhibition [10]: Active; IC50 (CCRF-CEM [2]): 3.7 nM; Activity (HeLa [11]): Active; Activity (HeLa [12]): Active; Activity (HeLa [3]): Active; IC50 (CCRF-CEM [4]): 27.8 nM; Activity (HeLa [13]): Tde; inhibition [14]: Active; Activity (HeLa [5]): Active; Activity (HeLa [6]): Active |
| CCCCCCCCCCCCCCCCCCn1ccc2c3c(=O)cc(C)[nH]c3ccc21 | > 10000 nM | > 10000 nM | > 10000 nM | 3400 nM | > 10000 nM | 2380 nM | > 10000 nM |  |
| CCn1ccc2c3c(=O)cc(-c4ccc5ccccc5c4)[nH]c3ccc21 | 396 nM | 32 nM | 22 nM | 744 nM | 465 nM | 714 nM | 376 nM |  |
| CCn1ccc2ccc3c(=O)cc(-c4ccccc4)[nH]c3c21 | > 10000 nM | > 10000 nM | > 10000 nM | 9590 nM | > 10000 nM | 5920 nM | > 10000 nM |  |
| CCn1ccc2c3c(=O)cc(-c4ccc5c(c4)CCCC5)[nH]c3ccc21 |  |  |  |  |  |  |  | Activity (HeLa [3]): Active; Activity (HeLa [5]): Active; Activity (HeLa [6]): Active |
